ChEMBL document CHEMBL4190338, “1-Benzyl-3-aryl-2-thiohydantoin Derivatives as New Anti-Trypanosoma brucei Agents: SAR and in Vivo Efficacy” (ACS Med Chem Lett, 2017)
Converted amounts (≈) assume the structure as drawn.

Columns and labels:
[1] = system: Trypanosoma brucei brucei; experiment: Antitrypanosomal activity against Trypanosoma brucei brucei BF427 measured after 48 hrs by Alamar blue assay; type: functional, organism-based; details: BF427, 48 h
In short: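 Bloodstream T. brucei BF427 cultured in HMI-9 medium. Exposed to serial 3-fold compound dilutions in triplicate, read with Alamar Blue at 48 h. Pentamidine isethionate control in every assay.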

[2] = Protein binding in Swiss Webster mouse plasma at 2 uM after 8 hrs by microdialysis based liquid chromatography/tandem mass spectrometric analysis; type: ADME, cell-free
In short: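 Compound at 2 µM in 50% pooled female Swiss Webster mouse plasma (lithium heparin) with 10X PBS, dialysed against blank 10X PBS in triplicate chambers of a microdialysis device. Incubation at 37 °C, 5% CO2 overnight or ≥8 h with shaking. Centrifuged 3000 rcf 15 min; supernatants concentrated, LC-MS/MS. Propranolol control.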

[3] = Cytotoxicity against human CRL8155 cells assessed as growth inhibition after 48 hrs by Alamar blue assay; type: cell-based
In short: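 Serial 3-fold dilutions in quadruplicate, 48 h, AlamarBlue read-out. Inhibition relative to untreated cells after subtracting a 50 µM quinacrine background. EC50 by nonlinear regression.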

Mus musculus [4] = experiment: Cmax in mouse at 50 mg/kg, po administered as single dose measured 24 hrs post dose by liquid chromatography/tandem mass spectrometric analysis; type: ADME, organism-based; parameters: dose 50 mg/kg, route oral; details: in vivo
In short: (§1)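 Single oral dose of 50 mg/kg to mice in Phosal 53 MCT (60%)/PEG400 (30%)/ethanol (10%). Tail blood collected at 0.5, 1, 2, 4, 6, 8 and 24 h post dose and spotted onto DMPK cards. Punched dried blood spot disks extracted with acetonitrile, quantified by LC-MS/MS.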

[5] = Ratio of drug level in mouse brain to plasma at 5 mg/kg, ip administered as single dose measured 1 hr post dose by liquid chromatography/tandem mass spectrometric analysis; type: ADME, organism-based
In short: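 Single IP injection of 5 mg/kg in 5% DMSO/7% Tween80/3% EtOH in 0.9% saline. At 1 h, plasma and brains collected; brains homogenized in water. Vehicle-injected mice (n=3) supplied matrix for standard curves. LC-MS/MS quantitation, with brain levels corrected for 3% v/w residual blood.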

[6] = system: Trypanosoma brucei rhodesiense; experiment: Antitrypanosomal activity against trypomastigote form of Trypanosoma brucei rhodesiense STIB900 infected in mouse assessed as cure rate at 50 mg/kg administered via oral gavage bid from day 2 to 5 post infection measured 3 times per week for first month and weekly up to 60 days by microscopic method relative to control; type: functional
Mus musculus [7] = experiment: AUC in mouse at 50 mg/kg, po administered as single dose measured 24 hrs post dose by liquid chromatography/tandem mass spectrometric analysis; type: ADME, organism-based; details: in vivo; in short: as §1
[8] = Solubility in phosphate buffered saline at pH 7.4 at 50 uM incubated overnight by liquid chromatography/tandem mass spectrometric analysis; type: physicochemical; details: buffer, pH 7.4, 50 µM
In short: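 Compound at 50 µM in 1X PBS adjusted to pH 7.4, shaken overnight at 37 °C, then centrifuged 13500 rpm for 15 min at room temperature. Duplicate supernatant aliquots analysed by LC-MS/MS.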

Cytochrome P450 3A4 = Cytochrome P450 3A4 (Homo sapiens, UniProt P08684); experiment: Inhibition of CYP3A4 (unknown origin); type: ADME
Sequence of Cytochrome P450 3A4 (P08684 whole entry): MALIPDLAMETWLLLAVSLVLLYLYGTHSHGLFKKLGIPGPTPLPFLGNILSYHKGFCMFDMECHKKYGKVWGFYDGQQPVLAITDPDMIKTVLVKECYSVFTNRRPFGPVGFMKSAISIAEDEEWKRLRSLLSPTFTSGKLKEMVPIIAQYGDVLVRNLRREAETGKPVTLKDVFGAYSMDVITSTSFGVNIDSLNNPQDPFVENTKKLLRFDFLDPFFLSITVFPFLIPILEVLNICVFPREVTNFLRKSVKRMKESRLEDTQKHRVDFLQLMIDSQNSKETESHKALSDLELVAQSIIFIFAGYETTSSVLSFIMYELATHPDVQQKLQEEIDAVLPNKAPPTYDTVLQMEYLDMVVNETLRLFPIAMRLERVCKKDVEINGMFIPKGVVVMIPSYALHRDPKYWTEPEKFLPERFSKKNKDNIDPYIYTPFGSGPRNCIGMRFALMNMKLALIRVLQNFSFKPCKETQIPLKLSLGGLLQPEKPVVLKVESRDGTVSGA

SMILES: COc1ccc(N2C(=O)CN(Cc3cccnc3)C2=S)cc1Cl
- EC50 [1]: 3 µM

SMILES: CC(C)NCC(O)COc1cccc2ccccc12 (stereo not given) [PROPRANOLOL]
- PPB [2]: 91.7%

SMILES: O=C1CN(Cc2ccccc2)C(=S)N1c1ccccc1
- EC50 [1]: > 10 µM

SMILES: O=C1CN(Cc2ccccc2)C(=S)N1c1ccc(O)cc1
- EC50 [1]: > 10 µM

SMILES: COc1ccc(N2C(=O)CN(Cc3ccccc3)C2=S)cc1
- EC50 [1]: > 10 µM

SMILES: O=C1CN(Cc2ccc(F)cc2)C(=S)N1c1ccc(N2CCCC2)c(Cl)c1
- EC50 [1]: 0.027 µM
- CC50 [3]: > 50 µM

SMILES: COc1ccc(N2C(=O)CN(Cc3ccc(F)c(F)c3)C2=S)cc1OC
- EC50 [1]: 0.115 µM
- CC50 [3]: > 50 µM

SMILES: COc1ccc(N2C(=O)CN(Cc3ccccc3)C2=S)cc1N(C)C
- EC50 [1]: 0.431 µM

SMILES: CN(C)c1ccc(N2C(=O)CN(Cc3ccc(F)cc3C(F)(F)F)C2=S)cc1Cl
- EC50 [1]: 0.022 µM
- CC50 [3]: > 50 µM

SMILES: COc1ccc(N2C(=O)CN(Cc3ccc(C#N)cc3)C2=S)cc1Cl
- EC50 [1]: 17.8 µM

SMILES: COc1ccc(N2C(=O)CN(Cc3ccc(F)c(C#N)c3)C2=S)cc1Cl
- EC50 [1]: > 20 µM

SMILES: COc1ccc(N2C(=O)CN(Cc3ccccc3)C2=S)cc1OC
- EC50 [1]: 0.161 µM

SMILES: COc1cc(N2C(=O)CN(Cc3ccc(F)cc3)C2=S)ccc1N(C)C
- EC50 [1]: 0.007 µM
- CC50 [3]: > 50 µM

SMILES: COc1ccc(N2C(=O)CN(Cc3ccc(F)c(F)c3)C2=S)cc1Cl
- EC50 [1]: 0.313 µM

SMILES: COc1ccc(N2C(=O)CN(Cc3ccc(F)cc3C(F)(F)F)C2=S)cc1OC
- EC50 [1]: 0.037 µM
- CC50 [3]: > 50 µM

SMILES: COc1ccc(N2C(=O)CN(Cc3ccc(F)cc3OC)C2=S)cc1Cl
- EC50 [1]: 0.191 µM

SMILES: O=C1CN(Cc2ccccc2)C(=S)N1c1ccccc1Cl
- EC50 [1]: > 20 µM

SMILES: COc1ccc(N2C(=O)CN(Cc3ccc(C)cc3)C2=S)cc1Cl
- EC50 [1]: 1.55 µM

SMILES: COc1ccc(N2C(=O)CN(Cc3ccc(F)cc3C(F)(F)F)C2=S)cc1Cl
- EC50 [1]: 0.924 µM

SMILES: COc1ccc(N2C(=O)CN(Cc3ccc(C(F)(F)F)cc3)C2=S)cc1Cl
- EC50 [1]: > 20 µM

SMILES: COc1cc(N2C(=O)CN(Cc3ccc(F)cc3F)C2=S)ccc1N(C)C
- EC50 [1]: 0.006 µM
- CC50 [3]: > 50 µM

SMILES: COc1ccc(N2C(=O)CN(Cc3ccc(F)cc3[N+](=O)[O-])C2=S)cc1OC
- EC50 [1]: 0.555 µM
- CC50 [3]: > 50 µM

SMILES: O=C1CN(Cc2ccccc2)C(=S)N1c1ccc(F)c(Cl)c1
- EC50 [1]: > 10 µM

SMILES: COc1ccc(N2C(=O)CN(Cc3ccc(F)cc3F)C2=S)cc1Cl
- EC50 [1]: 0.063 µM

SMILES: COc1ccc(N2C(=O)CN(Cc3cccc(F)c3)C2=S)cc1Cl
- EC50 [1]: 0.968 µM

SMILES: O=C1CN(Cc2ccccc2)C(=S)N1c1cc(Cl)ccc1F
- EC50 [1]: > 10 µM

SMILES: COc1ccc(N2C(=O)CN(Cc3ccc(F)cc3[N+](=O)[O-])C2=S)cc1Cl
- EC50 [1]: 0.35 µM

SMILES: COc1cc(F)ccc1CN1CC(=O)N(c2ccc(OC)c(OC)c2)C1=S
- EC50 [1]: 0.107 µM
- CC50 [3]: > 50 µM

SMILES: COc1ccc(N2C(=O)CN(Cc3ccc(F)cc3Cl)C2=S)cc1OC
- EC50 [1]: 0.014 µM
- CC50 [3]: 36.8 µM

SMILES: O=C(O)c1ccc(N2C(=O)CN(Cc3ccccc3)C2=S)cc1
- EC50 [1]: > 10 µM

SMILES: O=C1CN(Cc2ccccc2)C(=S)N1c1ccc(Cl)c(C(F)(F)F)c1
- EC50 [1]: > 10 µM

SMILES: COc1cc(N2C(=O)CN(Cc3ccccc3)C2=S)cc(OC)c1OC
- EC50 [1]: > 10 µM

SMILES: COc1ccc(Cl)cc1N1C(=O)CN(Cc2ccccc2)C1=S
- EC50 [1]: > 10 µM

SMILES: N=C(N)c1ccc(OCCCCCOc2ccc(C(=N)N)cc2)cc1
- EC50 [1]: 0.00115 µM

SMILES: O=C1CN(Cc2ccccc2)C(=S)N1c1cccc(Cl)c1
- EC50 [1]: > 20 µM

SMILES: COc1ccc(N2C(=O)CN(Cc3ccc(Cl)cc3)C2=S)cc1Cl
- EC50 [1]: 0.853 µM

SMILES: COc1cccc(N2C(=O)CN(Cc3ccccc3)C2=S)c1
- EC50 [1]: > 10 µM

SMILES: COc1cc(F)ccc1CN1CC(=O)N(c2ccc(N(C)C)c(OC)c2)C1=S
- EC50 [1]: 0.011 µM
- CC50 [3]: 39.6 µM

SMILES: COc1ccc(CN2CC(=O)N(c3ccc(OC)c(Cl)c3)C2=S)cc1
- EC50 [1]: > 20 µM

SMILES: COc1ccc(N2C(=O)CN(Cc3ccc(F)cc3)C2=S)cc1Cl
- EC50 [1]: 0.052 µM

SMILES: CCN(CC)CCCC(C)Nc1c2ccc(Cl)cc2nc2ccc(OC)cc12 (stereo not given) [QUINACRINE]
- CC50 [3]: 2.34 µM

SMILES: COc1ccc(N2C(=O)CN(Cc3ccc(F)cc3)C2=S)cc1OC
- EC50 [1]: 0.049 µM
- CC50 [3]: > 50 µM

SMILES: CN(C)c1ccc(N2C(=O)CN(Cc3ccc(F)cc3F)C2=S)cc1Cl
- EC50 [1]: 0.004 µM
- CC50 [3]: > 50 µM

SMILES: COc1cc(N2C(=O)CN(Cc3ccc(F)c(F)c3)C2=S)ccc1N(C)C
- EC50 [1]: 0.028 µM
- CC50 [3]: > 50 µM

SMILES: CN(C)c1ccc(N2C(=O)CN(Cc3ccccc3)C2=S)cc1F
- EC50 [1]: 0.125 µM

SMILES: CN(C)c1ccc(N2C(=O)CN(Cc3ccc(F)cc3Cl)C2=S)cc1Cl
- EC50 [1]: 0.002 µM
- CC50 [3]: > 50 µM

SMILES: COc1cc(N2C(=O)CN(Cc3ccccc3)C2=S)ccc1N(C)C
- EC50 [1]: 0.013 µM

SMILES: O=C1CN(Cc2ccc(F)cc2Cl)C(=S)N1c1ccc(N2CCCC2)c(Cl)c1
- EC50 [1]: 0.009 µM
- CC50 [3]: > 50 µM

SMILES: COC(=O)c1ccc(CN2CC(=O)N(c3ccc(OC)c(Cl)c3)C2=S)cc1
- EC50 [1]: > 20 µM

SMILES: COc1ccc(N2C(=O)CN(Cc3ccccc3)C2=S)cc1Cl
- EC50 [1]: 0.346 µM

SMILES: COc1ccc(N2C(=O)CN(Cc3ccccc3)C2=S)c(OC)c1
- EC50 [1]: 0.637 µM

SMILES: COc1ccc(N2C(=O)CN(Cc3ccc(F)cc3F)C2=S)cc1OC
- EC50 [1]: 0.033 µM
- CC50 [3]: > 50 µM

SMILES: CN(C)c1ccc(N2C(=O)CN(Cc3ccc(F)cc3[N+](=O)[O-])C2=S)cc1Cl
- EC50 [1]: 0.019 µM
- CC50 [3]: > 50 µM

SMILES: CC(=O)c1ccc(N2C(=O)CN(Cc3ccccc3)C2=S)cc1
- EC50 [1]: > 10 µM

SMILES: COc1cc(N2C(=O)CN(Cc3ccc(F)cc3[N+](=O)[O-])C2=S)ccc1N(C)C
- EC50 [1]: 0.044 µM
- CC50 [3]: > 50 µM

SMILES: CN(C)c1ccc(N2C(=O)CN(Cc3ccc(F)cc3Cl)C2=S)cc1F
- EC50 [1]: 0.015 µM
- CC50 [3]: > 50 µM

SMILES: CN(C)c1ccc(N2C(=O)CN(Cc3ccc(F)c(F)c3)C2=S)cc1Cl
- EC50 [1]: 0.013 µM
- CC50 [3]: > 50 µM

SMILES: CN(C)c1ccc(N2C(=O)CN(Cc3ccccc3)C2=S)cc1Cl
- EC50 [1]: 0.016 µM

SMILES: O=C1CN(Cc2ccccc2)C(=S)N1c1ccc(Cl)cc1
- EC50 [1]: > 10 µM

SMILES: O=C1CN(Cc2ccccc2)C(=S)N1c1cc(C(F)(F)F)cc(C(F)(F)F)c1
- EC50 [1]: > 10 µM

SMILES: O=C1CN(Cc2ccc(F)cc2F)C(=S)N1c1ccc(N2CCCC2)c(Cl)c1
- EC50 [1]: 0.01 µM
- CC50 [3]: > 50 µM

SMILES: COc1cc(N2C(=O)CN(Cc3ccc(F)cc3Cl)C2=S)ccc1N(C)C
- Cmax (Mus musculus [4]): 2500 nM
- BPR [5]: 1.68
- Activity [6]: 100%
- AUC (Mus musculus [7]): 750 µmol·min/L
- PPB [2]: 96.3%
- solubility [8]: 4.1 µM (≈ 1.67 µg/mL)
- EC50 [1]: 0.0019 to 0.002 µM
- IC50 (Cytochrome P450 3A4): 7.76 µM
- CC50 [3]: > 50 µM

SMILES: COc1cc(F)ccc1CN1CC(=O)N(c2ccc(N(C)C)c(Cl)c2)C1=S
- EC50 [1]: 0.011 µM
- CC50 [3]: 12.6 µM

SMILES: COc1cc(N2C(=O)CN(Cc3ccc(F)cc3C(F)(F)F)C2=S)ccc1N(C)C
- EC50 [1]: 0.028 µM
- CC50 [3]: > 50 µM

SMILES: CN(C)c1ccc(N2C(=O)CN(Cc3ccccc3)C2=S)cc1
- EC50 [1]: 1.5 µM

SMILES: O=C1CN(Cc2ccccc2)C(=S)N1c1ccc(F)cc1
- EC50 [1]: > 10 µM

SMILES: CC(C)c1ccc(N2C(=O)CN(Cc3ccccc3)C2=S)cc1
- EC50 [1]: > 10 µM

SMILES: CN(C)c1ccc(N2C(=O)CN(Cc3ccc(F)cc3F)C2=S)cc1F
- EC50 [1]: 0.028 µM
- CC50 [3]: > 50 µM
